Experimental findings from ChEMBL document CHEMBL4020823, “Highly Selective, Potent, and Oral mTOR Inhibitor for Treatment of Cancer as Autophagy Inducer” (J Med Chem, 2018) are described below.

Data set [1] has as its target Phosphatidylinositol 4,5-bisphosphate 3-kinase catalytic subunit gamma isoform (Homo sapiens) (UniProt P48736). Put plainly: Inhibition of full length recombinant human PI3K p120gamma at 1 uM relative to control. Put shortly: (§1)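 Eurofins KinaseProfiler panel with compound at a single 1 μM concentration. ATP at the Km of each kinase. Result is % inhibition, mean of two independent experiments.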

The species named for data set [2] is Homo sapiens. Put plainly: Inhibition of mTORC2 in human MDA-MB-231 cells assessed as reduction in AKT phosphorylation at Ser473 residues at 0.25 to 0.5 uM by Western blot analysis. Format: cell-based. The method in brief: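 Cells exposed to a range of compound concentrations; whole-cell lysates immunoblotted for phospho-AKT (Ser473) as the mTORC2 readout, alongside S6 and 4E-BP1 phosphorylation for mTORC1. Membranes blocked in 5% skim milk, primary antibodies overnight at 4 °C, peroxidase-conjugated anti-mouse or anti-rabbit IgG secondary, ECL detection. Rapamycin as comparator.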
(A western blot detects proteins with antibodies after separation by electrophoresis.)

In data set [3] the test system is HeLa. Put plainly: Inhibition of mTORC1 in human HeLa cells assessed as reduction in S6 phosphorylation at Ser 240/244 residues at 0.5 to 1 uM by Western blot analysis. It is filed as cell-based. Put shortly: (§2)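 Cells treated with the indicated concentrations, then whole-cell lysates immunoblotted. mTORC1 activity read as S6 and 4E-BP1 phosphorylation; mTORC2 activity read as AKT Ser473 phosphorylation. Blocking in 5% skim milk, primary antibodies at 4 °C overnight, peroxidase-conjugated secondary, ECL detection.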

The target of data set [4] is Phosphatidylinositol 4-phosphate 3-kinase C2 domain-containing subunit alpha (Homo sapiens) (UniProt O00443). Put plainly: Inhibition of human PI3KC2alpha at 1 uM relative to control. The method in brief:
as §1

The target in data set [5] is PI3K p110 delta/p85 alpha (Mus musculus) (UniProt P26450+O35904). Put plainly: Inhibition of full length recombinant mouse PI3K p110delta/p85alpha at 1 uM relative to control. It is filed as protein-complex assay. The method in brief: as §1
For data set [6], the species on record is Homo sapiens. Put plainly: Inhibition of mTORC1 in human T47D cells assessed as reduction in S6 phosphorylation at Ser 240/244 residues at 0.25 to 0.5 uM by Western blot analysis. It is filed as cell-based. The method in brief: as §2
The target in data set [7] is PI3K p110 beta/p85 alpha (Homo sapiens) (UniProt P27986+P42338). Put plainly: Inhibition of full length recombinant human PI3K p110beta/p85alpha at 1 uM relative to control. It is filed as protein-complex assay. The method in brief:
as §1

In the next data set the test system is T47D. Put plainly: Antitumor activity against human T47D cells xenografted in BALB/c nude mouse assessed as decrease in tumor growth administered via oral gavage after 3 weeks. Format: functional, cell-based.
For data set [8], the system named is HeLa. Put plainly: Cell cycle arrest in human HeLa cells assessed as accumulation at G0/G1 phase at 0.5 to 1 uM after 24 hrs by propidium iodide-staining based flow cytometric analysis. Format: functional. The method in brief: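 Cells were seeded at 5 × 10^5 cells/mL. At 24 h after plating they were treated with increasing concentrations for 24 h, washed in PBS, and fixed in ice-cold 70% ethanol for at least 24 h. They were stained with propidium iodide plus RNase A for 30 min at 37 °C and analysed by flow cytometry for phase distribution.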
In general terms: Flow cytometry measures light scatter and fluorescence of single cells or particles in a stream.

The test system of a further data set is MDA-MB-231. Put plainly: Induction of autophagy in human MDA-MB-231 cells assessed as increase in LC3-2 puncta level after 48 hrs by immunofluorescence staining based microscopic analysis. It is filed as functional, cell-based. The method in brief:
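Cells seeded on glass coverslips in complete 1640 or DMEM and incubated with inhibitors at different concentrations for 48 h. Fixed in 4% paraformaldehyde, permeabilized with 0.15% Triton X-100, blocked in 4% BSA/PBS for 1 h at room temperature. Anti-LC3B (1:200) overnight, then FITC-conjugated secondary, DAPI nuclear stain. LC3B-II puncta viewed by fluorescence microscopy.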

The subject of data set [9] is HeLa. Put plainly: Inhibition of mTORC1 in human HeLa cells assessed as reduction in 4E-BP1 phosphorylation at Thr37/46 residues at 0.5 to 1 uM by Western blot analysis. Format: cell-based. Put shortly: as §2
Another data set has as its system SK-OV-3. Put plainly: Growth inhibition of human SKOV3 cells after 72 hrs by CCK8 assay. Format: functional, cell-based. The conditions noted are these: SK-OV-3, 72 h. Put shortly: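 Cells were seeded at 2000–3000 per well and grown 24 h in serum-containing medium. They were then exposed to serially diluted compound for 72 h at 37 °C, 5% CO2. CCK8 reagent was added for 1–4 h and absorbance read at 450 nm. Inhibition = (AC − AS)/(AC − Ab) × 100%. IC50 is the average of at least three independent determinations.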
(Tetrazolium dyes change colour on reduction, which living cells bring about.)

Data set [10] is filed under the species Homo sapiens. Put plainly: Inhibition of mTORC1 in human MDA-MB-231 cells assessed as reduction in S6 phosphorylation at Ser 240/244 residues at 0.25 to 0.5 uM by Western blot analysis. Format: cell-based. The method in brief: as §2
A further data set deals with Mus musculus. Put plainly: Toxicity in BALB/c nude mouse xenografted with human T47D cells assessed as decrease in body weight at 15 to 60 mg/kg, po administered via gavage for 3 weeks measured during compound dosing. The note with it: in vivo, 504 h. It is filed as organism-based. The method in brief: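 BALB/c nude mice, 6−8 weeks old, injected subcutaneously with 100 μL T-47D cells at 2 × 10^7 per mL in serum-free medium. At 100−120 mm3, randomized to 5 groups of 5: 15, 30 or 60 mg/kg/d, rapamycin 60 mg/kg/d, or vehicle. Dosed daily by intragastric route in DMSO for 3 weeks. Side effects checked daily; body weight every other day.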

Data set [11] concerns PI3-kinase p110-alpha/p85-alpha (Homo sapiens), P27986+P42336 [E542K]. Put plainly: Inhibition of full length recombinant human p85alpha/PI3K p110alpha E542K mutant at 1 uM relative to control. Put shortly:
as §1

The species named for data set [12] is Homo sapiens. Put plainly: Inhibition of mTORC2 in human MCF7 cells assessed as reduction in AKT phosphorylation at Ser473 residues at 0.25 to 0.5 uM by Western blot analysis. It is filed as cell-based. Put shortly: as §2
The nature of data set [13]: Protein binding in rabbit plasma at 4 uM after 4 hrs by equilibrium dialysis method. The note with it: read-out: PPB (converted). It is filed as ADME, cell-free, Oryctolagus cuniculus. Put shortly:
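Plasma protein binding measured in rabbit and human plasma with compound at 4 μM over a 4 h period; result given as percent bound.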

Data set [14] is filed under the species Homo sapiens. Put plainly: Inhibition of mTORC1 in human MCF7 cells assessed as reduction in S6 phosphorylation at Ser 240/244 residues at 0.25 to 0.5 uM by Western blot analysis. It is filed as cell-based. Put shortly: as §2
Data set [15] in a line: Oral bioavailability in Sprague-Dawley rat at 20 mg/kg administered as single dose by HPLC analysis. It is filed as ADME, organism-based. The note with it: in vivo. Put shortly:
(§3)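 Rats fasted overnight, then given a single 20 mg/kg dose either iv or po. Blood collected and centrifuged immediately to obtain plasma. Plasma drug levels measured by HPLC, and pharmacokinetic parameters derived from both routes.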

Data set [16] is filed under the species Homo sapiens. Put plainly: Inhibition of mTORC1 in human SiHa cells assessed as reduction in 4E-BP1 phosphorylation at Thr37/46 residues at 0.25 to 0.5 uM by Western blot analysis. Format: cell-based. The method in brief:
as §2

Data set [17] is filed under the species Homo sapiens. Put plainly: Inhibition of mTORC1 in human MCF7 cells assessed as reduction in 4E-BP1 phosphorylation at Ser65 residues at 0.25 to 0.5 uM by Western blot analysis. It is filed as cell-based. Put shortly:
as §2

Data set [18] in a line: Tmax in Sprague-Dawley rat at 20 mg/kg, po administered as single dose by HPLC analysis. It is filed as ADME, organism-based. The conditions noted are these: in vivo. The method in brief: as §3
Data set [19] addresses Serine-protein kinase ATM (Homo sapiens, UniProt Q13315). Put plainly: Inhibition of full length recombinant human ATM.

Molecules are shown by their SMILES. Active and inactive are the calls of the source. The rule behind the calls is not given here.

Serine-protein kinase ATM, sequence (Q13315 whole entry): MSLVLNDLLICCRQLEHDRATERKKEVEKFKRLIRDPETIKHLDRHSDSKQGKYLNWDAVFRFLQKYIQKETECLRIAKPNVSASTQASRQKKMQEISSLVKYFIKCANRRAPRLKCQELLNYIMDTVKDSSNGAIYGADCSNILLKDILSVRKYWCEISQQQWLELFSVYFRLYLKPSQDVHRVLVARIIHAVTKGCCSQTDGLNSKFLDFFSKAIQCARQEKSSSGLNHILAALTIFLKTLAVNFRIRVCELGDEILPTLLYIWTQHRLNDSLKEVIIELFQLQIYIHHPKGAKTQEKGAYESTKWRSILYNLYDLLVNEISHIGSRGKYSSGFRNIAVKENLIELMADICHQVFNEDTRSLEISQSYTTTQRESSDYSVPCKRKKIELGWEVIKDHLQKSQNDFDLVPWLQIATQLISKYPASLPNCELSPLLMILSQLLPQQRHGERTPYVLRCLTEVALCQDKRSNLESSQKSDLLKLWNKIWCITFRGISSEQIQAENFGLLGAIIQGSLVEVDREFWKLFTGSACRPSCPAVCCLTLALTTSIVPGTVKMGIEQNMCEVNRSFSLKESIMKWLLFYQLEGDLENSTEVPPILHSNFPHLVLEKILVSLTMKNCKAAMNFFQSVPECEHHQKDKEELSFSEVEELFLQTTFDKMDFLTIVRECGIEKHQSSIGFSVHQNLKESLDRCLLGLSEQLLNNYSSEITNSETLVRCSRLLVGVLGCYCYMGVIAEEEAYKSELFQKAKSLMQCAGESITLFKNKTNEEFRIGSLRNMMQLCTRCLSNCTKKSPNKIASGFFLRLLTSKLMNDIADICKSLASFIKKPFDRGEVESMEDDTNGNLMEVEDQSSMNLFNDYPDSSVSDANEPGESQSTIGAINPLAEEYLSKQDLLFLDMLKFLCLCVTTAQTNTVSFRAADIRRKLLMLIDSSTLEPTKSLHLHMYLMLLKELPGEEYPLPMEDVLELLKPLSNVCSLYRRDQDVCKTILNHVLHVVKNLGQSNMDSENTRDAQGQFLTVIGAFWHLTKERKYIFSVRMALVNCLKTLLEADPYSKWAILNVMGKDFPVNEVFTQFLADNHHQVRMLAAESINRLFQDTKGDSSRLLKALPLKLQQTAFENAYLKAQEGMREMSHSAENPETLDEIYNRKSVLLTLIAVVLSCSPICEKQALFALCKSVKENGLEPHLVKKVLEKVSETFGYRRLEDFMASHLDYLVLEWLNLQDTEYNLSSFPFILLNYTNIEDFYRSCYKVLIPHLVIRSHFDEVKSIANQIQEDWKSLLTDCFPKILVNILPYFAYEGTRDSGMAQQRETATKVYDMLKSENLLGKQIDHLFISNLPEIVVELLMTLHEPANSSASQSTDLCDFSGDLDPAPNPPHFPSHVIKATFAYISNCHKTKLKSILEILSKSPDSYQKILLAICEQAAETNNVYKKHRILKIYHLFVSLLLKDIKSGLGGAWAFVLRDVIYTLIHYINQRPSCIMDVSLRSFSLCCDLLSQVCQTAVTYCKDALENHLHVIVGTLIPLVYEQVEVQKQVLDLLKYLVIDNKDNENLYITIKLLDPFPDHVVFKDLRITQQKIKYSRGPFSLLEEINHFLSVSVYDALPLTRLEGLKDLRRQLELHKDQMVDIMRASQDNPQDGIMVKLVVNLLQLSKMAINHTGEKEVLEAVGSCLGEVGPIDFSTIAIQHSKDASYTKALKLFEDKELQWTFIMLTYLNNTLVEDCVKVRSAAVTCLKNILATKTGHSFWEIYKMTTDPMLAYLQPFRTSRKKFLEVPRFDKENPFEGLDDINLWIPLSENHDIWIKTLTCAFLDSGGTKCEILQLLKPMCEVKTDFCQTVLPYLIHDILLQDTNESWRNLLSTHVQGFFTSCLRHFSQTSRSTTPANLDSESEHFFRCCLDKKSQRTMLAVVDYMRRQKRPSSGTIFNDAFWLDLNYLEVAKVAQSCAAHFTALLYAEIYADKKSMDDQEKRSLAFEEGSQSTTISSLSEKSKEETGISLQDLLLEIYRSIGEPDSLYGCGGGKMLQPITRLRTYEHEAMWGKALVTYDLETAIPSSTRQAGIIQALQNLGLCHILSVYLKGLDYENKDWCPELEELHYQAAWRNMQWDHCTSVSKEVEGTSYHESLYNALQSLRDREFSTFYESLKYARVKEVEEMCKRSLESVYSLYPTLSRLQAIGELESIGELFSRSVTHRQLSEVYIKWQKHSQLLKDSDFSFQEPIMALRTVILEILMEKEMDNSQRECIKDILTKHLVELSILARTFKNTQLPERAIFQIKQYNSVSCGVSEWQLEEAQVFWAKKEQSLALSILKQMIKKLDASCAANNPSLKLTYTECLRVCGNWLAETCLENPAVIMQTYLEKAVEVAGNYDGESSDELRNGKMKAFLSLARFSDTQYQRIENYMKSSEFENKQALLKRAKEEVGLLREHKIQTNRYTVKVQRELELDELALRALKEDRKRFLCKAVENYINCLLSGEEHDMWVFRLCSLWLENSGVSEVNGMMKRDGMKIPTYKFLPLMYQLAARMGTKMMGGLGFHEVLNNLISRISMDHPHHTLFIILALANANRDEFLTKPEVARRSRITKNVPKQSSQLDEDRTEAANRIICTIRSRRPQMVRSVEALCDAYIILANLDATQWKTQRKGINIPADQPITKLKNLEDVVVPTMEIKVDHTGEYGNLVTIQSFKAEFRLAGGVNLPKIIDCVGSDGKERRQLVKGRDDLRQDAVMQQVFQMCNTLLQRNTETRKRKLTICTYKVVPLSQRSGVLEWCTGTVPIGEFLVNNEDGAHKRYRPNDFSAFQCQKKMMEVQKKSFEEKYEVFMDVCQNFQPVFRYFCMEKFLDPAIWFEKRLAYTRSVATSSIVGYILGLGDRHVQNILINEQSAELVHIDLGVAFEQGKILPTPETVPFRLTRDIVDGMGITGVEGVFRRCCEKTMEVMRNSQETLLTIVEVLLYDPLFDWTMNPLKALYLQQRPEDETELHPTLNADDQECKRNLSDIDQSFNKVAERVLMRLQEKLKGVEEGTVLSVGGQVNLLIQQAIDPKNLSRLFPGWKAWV
Phosphatidylinositol 4-phosphate 3-kinase C2 domain-containing subunit alpha (Homo sapiens), sequence (O00443 whole entry, the tested form may be a part): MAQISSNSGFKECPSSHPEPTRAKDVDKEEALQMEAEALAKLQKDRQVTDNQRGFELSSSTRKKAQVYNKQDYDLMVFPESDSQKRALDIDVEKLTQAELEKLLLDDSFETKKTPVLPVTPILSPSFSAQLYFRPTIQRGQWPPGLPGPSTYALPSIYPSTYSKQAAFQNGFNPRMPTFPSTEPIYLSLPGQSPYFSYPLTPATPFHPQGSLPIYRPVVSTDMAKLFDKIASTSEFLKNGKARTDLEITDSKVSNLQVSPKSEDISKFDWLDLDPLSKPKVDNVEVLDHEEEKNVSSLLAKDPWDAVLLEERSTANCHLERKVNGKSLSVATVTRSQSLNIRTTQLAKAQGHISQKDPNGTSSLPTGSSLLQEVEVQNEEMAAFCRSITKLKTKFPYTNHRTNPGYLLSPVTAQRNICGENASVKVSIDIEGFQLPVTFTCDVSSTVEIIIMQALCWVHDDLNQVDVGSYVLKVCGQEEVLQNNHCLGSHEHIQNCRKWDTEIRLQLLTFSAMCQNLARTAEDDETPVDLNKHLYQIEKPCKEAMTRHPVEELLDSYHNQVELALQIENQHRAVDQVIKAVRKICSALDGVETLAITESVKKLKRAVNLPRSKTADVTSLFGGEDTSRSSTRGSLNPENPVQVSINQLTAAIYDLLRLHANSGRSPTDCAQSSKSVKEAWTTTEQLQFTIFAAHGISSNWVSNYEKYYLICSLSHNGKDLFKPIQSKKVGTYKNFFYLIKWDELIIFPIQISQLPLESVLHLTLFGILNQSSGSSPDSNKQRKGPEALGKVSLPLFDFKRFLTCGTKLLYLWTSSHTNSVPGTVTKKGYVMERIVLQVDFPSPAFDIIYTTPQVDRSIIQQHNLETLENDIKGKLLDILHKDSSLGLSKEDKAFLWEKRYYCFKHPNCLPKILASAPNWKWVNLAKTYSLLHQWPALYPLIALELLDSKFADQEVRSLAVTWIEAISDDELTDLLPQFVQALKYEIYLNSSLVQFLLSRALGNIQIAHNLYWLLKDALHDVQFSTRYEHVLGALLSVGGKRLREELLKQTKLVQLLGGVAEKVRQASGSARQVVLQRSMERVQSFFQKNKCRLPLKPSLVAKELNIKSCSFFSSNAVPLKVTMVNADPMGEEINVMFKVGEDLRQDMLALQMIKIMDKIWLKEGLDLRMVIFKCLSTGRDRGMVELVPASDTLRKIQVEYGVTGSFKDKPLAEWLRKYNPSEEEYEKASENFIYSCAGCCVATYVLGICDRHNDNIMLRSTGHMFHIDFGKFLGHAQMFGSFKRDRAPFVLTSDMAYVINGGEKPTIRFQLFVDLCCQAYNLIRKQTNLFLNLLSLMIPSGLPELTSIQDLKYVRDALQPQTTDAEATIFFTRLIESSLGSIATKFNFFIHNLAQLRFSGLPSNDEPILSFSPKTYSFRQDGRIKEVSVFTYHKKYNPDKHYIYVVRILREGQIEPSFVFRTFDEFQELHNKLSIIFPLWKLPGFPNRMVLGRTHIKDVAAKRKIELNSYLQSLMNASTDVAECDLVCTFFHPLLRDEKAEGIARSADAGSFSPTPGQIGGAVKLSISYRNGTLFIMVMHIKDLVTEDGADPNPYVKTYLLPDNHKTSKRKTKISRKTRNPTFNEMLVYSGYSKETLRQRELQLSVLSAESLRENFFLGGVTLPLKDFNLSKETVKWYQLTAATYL

For orientation: inhibition means how much of the control response was suppressed. For orientation: IC50 means the midpoint of a concentration-inhibition curve. For orientation: bioavailability means dose-corrected exposure relative to a reference, in per cent. High values mean much systemic uptake, low ones little systemic uptake. By Tmax is commonly meant the time from dosing to the highest level. Turning to `N#CCN1CCC(n2c(=O)cnc3cnc4ccc(-c5ccc(N)nc5)cc4c32)CC1`, the inhibition in data set [1] worked out at 4%; in [4], 4%; in data set [5] it was 4%; in [7] it was 7%; in data set [11] it was 11%. Besides, the inhibition result in the data set listed under Homo sapiens [2], in the data set with HeLa [3], in the data set filed under Homo sapiens [6], with HeLa [9], in the data set filed under Homo sapiens [10] and in the data set filed under Homo sapiens [12] was “Active” in each case. Further, the inhibition result in the data set listed under Homo sapiens [14], in the data set filed under Homo sapiens [16] and in the data set listed under Homo sapiens [17] was “Active” each time. The TGI entry in the data set with T47D was “Dose-dependent effect”. In addition, the outcome in the data set on HeLa [8] was Active. Further, the Activity result in the data set with MDA-MB-231 was “Dose-dependent effect”; in the data set with Mus musculus, “Non-Toxic”. Moreover, the IC50 came out at 1850 nM in the data set with SK-OV-3 and 62 nM in data set [19]. In data set [13], the fraction unbound at 4 h, 4 µM was 0.399. In [15], this compound gave a bioavailability of 43.5%. Further, the Tmax in data set [18] worked out at 3 h.
